ChEMBL document CHEMBL2331224 (J Med Chem, 2013)

Experiments:
[1] = molecular target: T1, Retinoic acid receptor RXR-alpha (Homo sapiens) (UniProt P19793); test: Partial agonist activity at RXRalpha (unknown origin) expressed in COS1 cells after 18 hrs by luciferase reporter gene assay relative to bexarotene; assay type: cell-based; settings: COS-1
T1 sequence (whole entry): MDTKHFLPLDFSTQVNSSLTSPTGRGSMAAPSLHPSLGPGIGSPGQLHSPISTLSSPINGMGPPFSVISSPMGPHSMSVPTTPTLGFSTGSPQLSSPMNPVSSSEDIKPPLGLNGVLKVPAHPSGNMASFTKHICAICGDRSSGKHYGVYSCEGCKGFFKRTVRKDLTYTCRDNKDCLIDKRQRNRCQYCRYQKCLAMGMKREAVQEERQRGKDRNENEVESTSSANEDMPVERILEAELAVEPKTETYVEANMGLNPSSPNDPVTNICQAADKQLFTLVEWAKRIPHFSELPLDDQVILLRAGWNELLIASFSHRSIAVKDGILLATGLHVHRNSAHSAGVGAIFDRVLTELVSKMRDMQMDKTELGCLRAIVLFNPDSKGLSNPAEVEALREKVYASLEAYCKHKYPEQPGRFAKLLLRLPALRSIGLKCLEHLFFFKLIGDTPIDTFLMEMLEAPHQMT
In short: (§1)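 COS-1 cells in DMEM with 10% FBS at 37 °C, 5% CO2, transfected with RXRα, an RXR-response-element luciferase reporter and a SEAP background vector. Cells were seeded at about 2.0 × 10⁴ per well with compound (DMSO below 1%) for 18 h. Luciferase was normalized to SEAP and expressed relative to 1 μM reference RXR full agonist as 100%. EC50 came from full dose-response curves. Triplicates, at least three experiments.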

[2] = molecular target: T1, Retinoic acid receptor RXR-alpha (Homo sapiens); test: Transactivation of RXRalpha (unknown origin) expressed in COS1 cells at 1 uM after 18 hrs by luciferase reporter gene assay relative to bexarotene; assay type: cell-based; settings: COS-1; in short: as §1
[3] = molecular target: T1, Retinoic acid receptor RXR-alpha (Homo sapiens); test: Transactivation of RXRalpha (unknown origin) expressed in COS1 cells at 0.1 uM after 18 hrs by luciferase reporter gene assay relative to bexarotene; assay type: cell-based; settings: COS-1; in short: as §1
[4] = molecular target: T2, Retinoic acid receptor RXR-alpha (Homo sapiens, UniProt P19793); test: Partial agonist activity at RXRalpha (unknown origin) expressed in COS1 cells after 18 hrs by luciferase reporter gene assay; assay type: cell-based, COS-1; in short: as §1
T2 sequence (P19793 whole entry): T1 sequence (whole entry)

[5] = molecular target: T1, Retinoic acid receptor RXR-alpha (Homo sapiens); test: Transactivation of RXRalpha (unknown origin) expressed in COS1 cells at 10 uM after 18 hrs by luciferase reporter gene assay relative to bexarotene; assay type: cell-based; settings: COS-1; in short: as §1
Mus musculus [6] = test: Toxicity against KKAy mouse assessed as plasma triglyceride level at 10 mg/kg/day, po for 14 days (reference value: 122.4 +/- 11.0 mg/dL); assay type: organism-based; design: route oral; settings: in vivo, 336 h
Mus musculus [7] = test: Toxicity against KKAy mouse assessed as total cholesterol level at 10 mg/kg/day, po for 14 days (reference value: 153.2 +/- 11.1 mg/dL); assay type: organism-based; design: route oral; settings: in vivo, 336 h
Mus musculus [8] = test: Toxicity against KKAy mouse assessed as creatinine level at 10 mg/kg/day, po for 14 days (reference value: 0.2 mg/dl); assay type: organism-based; design: route oral; settings: in vivo, 336 h
Mus musculus [9] = test: Toxicity against KKAy mouse assessed as plasma ALP level at 10 mg/kg/day, po for 14 days (reference value: 358.2 +/- 43.1 IU); assay type: organism-based; design: route oral; settings: in vivo, 336 h
Mus musculus [10] = test: Toxicity against KKAy mouse assessed as blood urea nitrogen level at 10 mg/kg/day, po for 14 days (reference value: 21.9 +/- 1.1 mg/dL); assay type: organism-based; design: route oral; settings: in vivo, 336 h
Mus musculus [11] = test: Toxicity against KKAy mouse assessed as plasma ALT level at 10 mg/kg/day, po for 14 days (reference value: 17.6 +/- 0.9 IU); assay type: organism-based; design: route oral; settings: in vivo, 336 h
Mus musculus [12] = test: Toxicity against KKAy mouse assessed as plasma gammaGTP level at 10 mg/kg/day, po for 14 days (reference value: 5.8 +/- 0.6 IU); assay type: organism-based; design: route oral; settings: in vivo, 336 h
Mus musculus [13] = test: Toxicity against KKAy mouse assessed as plasma AST level at 10 mg/kg/day, po for 14 days (reference value: 49.6 +/- 2.3 IU); assay type: organism-based; design: route oral; settings: in vivo, 336 h
Mus musculus [14] = test: Toxicity in ICR mouse assessed as change in renal function parameters at 30 mg/kg/day, po for 7 days; assay type: organism-based; design: route oral; settings: in vivo, 168 h
In short: (§2)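 Male ICR mice, 6−7 weeks old, four per cage, grouped by body weight. Oral 30 mg/kg or vehicle (1% ethanol/0.5% CMC in water, 10 mL/kg) once daily for 7 days, body weight recorded daily. After overnight fasting, mice were weighed under ether, and liver was removed and weighed. Serum was analysed on a dry-chemistry analyser for TG, TCHO, ALP, CRE, BUN and other markers. n = 7−23, ANOVA.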

Mus musculus [15] = test: Toxicity in ICR mouse assessed as increase in blood triglyceride level at 30 mg/kg/day, po for 7 days; assay type: organism-based; design: route oral; settings: in vivo, 168 h; in short: as §2
Mus musculus [16] = test: Toxicity in ICR mouse assessed as weight gain at 30 mg/kg/day, po for 7 days relative to control; assay type: organism-based; design: route oral; settings: in vivo, 168 h; in short: as §2

Structure (SMILES)	Emax [1] [%]	Efficacy [2] [%]	Efficacy [3] [%]	EC50 [4] [nM]	Efficacy [5] [%]	also measured
Cc1cc2c(cc1-n1c(=S)[nH]c3cc(C(=O)O)ccc31)C(C)(C)CCC2(C)C		< 5	< 5		37	
Cc1cc2c(cc1-n1ccc3cc(C(=O)O)ccc31)C(C)(C)CCC2(C)C	73	67	45	83	77	
Cc1cc2c(cc1-n1c(=O)[nH]c3cc(C(=O)O)ccc31)C(C)(C)CCC2(C)C		< 5	< 5		22	
CCc1ccc(CCOc2ccc(CC3SC(=O)NC3=O)cc2)nc1 (centres undefined) [PIOGLITAZONE]						Activity (Mus musculus [6]): 124 mg/dL; Activity (Mus musculus [7]): 147.3 mg/dL; Activity (Mus musculus [8]): 0.2 mg/dL; Activity (Mus musculus [9]): 395.7 IU; Activity (Mus musculus [10]): 22.2 mg/dL; Activity (Mus musculus [11]): 21.3 IU; Activity (Mus musculus [12]): 7.3 IU; Activity (Mus musculus [13]): 45.3 IU
CCN(c1ccc2c(c1)C(C)(C)CCC2(C)C)c1ccc(C(=O)O)cn1		96	86	3.8	98	Activity (Mus musculus [14]): Non-toxic; Activity (Mus musculus [15]): Non-toxic; Activity (Mus musculus [16]): Non-toxic

More lines, main results first:

Emax [1] [%]	Efficacy [2] [%]	Efficacy [3] [%]	EC50 [4] [nM]	Efficacy [5] [%]	Structure (SMILES)	also measured
75	52	< 5	633	72	Cc1cc2c(cc1-n1cnc3cc(C(=O)O)ccc31)C(C)(C)CCC2(C)C	
94	70	28	367	80	Cc1cc2c(cc1-n1c(C)nc3cc(C(=O)O)ccc31)C(C)(C)CCC2(C)C	Activity (Mus musculus [14]): Non-toxic; Activity (Mus musculus [15]): Non-toxic; Activity (Mus musculus [16]): Non-toxic
103	35	< 5	155	96	Cc1cc2c(cc1-n1c(N)nc3cc(C(=O)O)ccc31)C(C)(C)CCC2(C)C	
